# Laboratory results as given in ChEMBL document CHEMBL4118245, “Stereoselective synthesis of new rac-quercitols containing hydroxymethyl groups as glucosidase inhibitors” (Bioorg Med Chem Lett, 2018).
# Columns and labels:
# Saccharomyces cerevisiae [1] = assay: Inhibition of Saccharomyces cerevisiae alpha-glucosidase at 45 uM using 4-nitrophenyl D-glucopyranoside as substrate after 3 mins by UV/Vis spectrophotometric method relative to control
# In short: (§1)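 Compounds were tested at 10, 20, 25, 45, 80, 120 and 180 µM, with percent enzyme inhibition reported at each level. Acarbose served as the positive control. The study ran four experiments per compound, each in triplicate, and reports mean ± S.D. IC50 is the concentration giving 50% inhibition of enzyme activity under the assay conditions, taken from this concentration series.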
# Saccharomyces cerevisiae [2] = assay: Inhibition of Saccharomyces cerevisiae alpha-glucosidase at 120 uM using 4-nitrophenyl D-glucopyranoside as substrate after 3 mins by UV/Vis spectrophotometric method relative to control; in short: as §1
# Prunus dulcis [3] = assay: Inhibition of almond beta-glucosidase at 80 uM using p-nitrophenyl D-glucopyranoside as substrate after 3 mins by UV/Vis spectrophotometric method relative to control; in short: as §1
# Prunus dulcis [4] = assay: Inhibition of almond beta-glucosidase at 120 uM using p-nitrophenyl D-glucopyranoside as substrate after 3 mins by UV/Vis spectrophotometric method relative to control; in short: as §1
# Saccharomyces cerevisiae [5] = assay: Inhibition of Saccharomyces cerevisiae alpha-glucosidase at 180 uM using 4-nitrophenyl D-glucopyranoside as substrate after 3 mins by UV/Vis spectrophotometric method relative to control; in short: as §1
# Prunus dulcis [6] = assay: Inhibition of almond beta-glucosidase at 25 uM using p-nitrophenyl D-glucopyranoside as substrate after 3 mins by UV/Vis spectrophotometric method relative to control; in short: as §1
# Prunus dulcis [7] = assay: Inhibition of almond beta-glucosidase at 45 uM using p-nitrophenyl D-glucopyranoside as substrate after 3 mins by UV/Vis spectrophotometric method relative to control; in short: as §1
# Prunus dulcis [8] = assay: Inhibition of almond beta-glucosidase at 180 uM using p-nitrophenyl D-glucopyranoside as substrate after 3 mins by UV/Vis spectrophotometric method relative to control; in short: as §1
# Prunus dulcis [9] = assay: Inhibition of almond beta-glucosidase at 20 uM using p-nitrophenyl D-glucopyranoside as substrate after 3 mins by UV/Vis spectrophotometric method relative to control; in short: as §1
# Saccharomyces cerevisiae [10] = assay: Inhibition of Saccharomyces cerevisiae alpha-glucosidase at 25 uM using 4-nitrophenyl D-glucopyranoside as substrate after 3 mins by UV/Vis spectrophotometric method relative to control; in short: as §1
# Saccharomyces cerevisiae [11] = assay: Inhibition of Saccharomyces cerevisiae alpha-glucosidase at 20 uM using 4-nitrophenyl D-glucopyranoside as substrate after 3 mins by UV/Vis spectrophotometric method relative to control; in short: as §1
# Prunus dulcis [12] = assay: Inhibition of almond beta-glucosidase at 10 uM using p-nitrophenyl D-glucopyranoside as substrate after 3 mins by UV/Vis spectrophotometric method relative to control; in short: as §1
# Saccharomyces cerevisiae [13] = assay: Inhibition of Saccharomyces cerevisiae alpha-glucosidase at 10 uM using 4-nitrophenyl D-glucopyranoside as substrate after 3 mins by UV/Vis spectrophotometric method relative to control; in short: as §1
# Saccharomyces cerevisiae [14] = assay: Inhibition of Saccharomyces cerevisiae alpha-glucosidase at 80 uM using 4-nitrophenyl D-glucopyranoside as substrate after 3 mins by UV/Vis spectrophotometric method relative to control; in short: as §1
# [15] = Inhibition of almond beta-glucosidase using p-nitrophenyl D-glucopyranoside as substrate after 3 mins by UV/Vis spectrophotometric method; set-up: species or system Prunus dulcis; in short: as §1
# [16] = Inhibition of Saccharomyces cerevisiae alpha-glucosidase using 4-nitrophenyl D-glucopyranoside as substrate after 3 mins by UV/Vis spectrophotometric method; in short: as §1
inhibition (Saccharomyces cerevisiae [1]) [%],inhibition (Saccharomyces cerevisiae [2]) [%],inhibition (Prunus dulcis [3]) [%],inhibition (Prunus dulcis [4]) [%],inhibition (Saccharomyces cerevisiae [5]) [%],inhibition (Prunus dulcis [6]) [%],inhibition (Prunus dulcis [7]) [%],inhibition (Prunus dulcis [8]) [%],inhibition (Prunus dulcis [9]) [%],inhibition (Saccharomyces cerevisiae [10]) [%],inhibition (Saccharomyces cerevisiae [11]) [%],inhibition (Prunus dulcis [12]) [%],inhibition (Saccharomyces cerevisiae [13]) [%],inhibition (Saccharomyces cerevisiae [14]) [%],IC50 [15] [µM],IC50 [16] [µM],Structure (SMILES)
19.9,37.6,31.8,32.1,42.2,28.4,30.4,33.3,27.8,19.4,18.8,3.4,15.8,21.4,–,–,OC[C@H]1C[C@@H](O)[C@H](O)[C@H](O)[C@H]1CO
21,40,19.1,20.2,42,12.7,13.7,30.8,4.98,19,13,2.2,10,31,–,–,OC[C@H]1C[C@H](O)[C@@H](O)[C@@H](O)[C@H]1CO
19,22,37.5,42.7,25,29,34.3,51.8,20.4,14,6,18,2,20,198,–,OC[C@H]1C[C@H](O)[C@H](O)[C@H](O)[C@H]1CO
46,63,52,60,74,29,39,66,25,33,30,17,22,60,57.8,52.5,C[C@H]1O[C@H](O[C@H]2[C@H](O)[C@@H](O)[C@@H](O[C@H]3[C@H](O)[C@@H](O)C(O)O[C@@H]3CO)O[C@@H]2CO)[C@H](O)[C@@H](O)[C@@H]1N[C@H]1C=C(CO)[C@@H](O)[C@H](O)[C@H]1O (some centres undefined) [ACARBOSE]
